Bounds are passed on as bounds.

For assay [1], the system named is Canis familiaris. The assay is described as follows: Antiarrhythmic activity in Beagle dogs following i.v. administration; minimum effective dose to suppress ventricular ectopic rate >/=25% for a minimum duration of 10 min. Format: functional, Canis lupus familiaris, Heart. To be noted: for minimal effective dose: Canis lupus familiaris, Heart, iv, 10 min, read-out: MED. Summed up:
(§1)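 Beagles of either sex, pentobarbital 30 mg/kg i.v., had two-stage LAD coronary ligation; tested conscious about 24 h later if ectopic rate ≥130 beats/min, ectopic ≥75% of total rate, and controls within 10%. HCl salts given i.v. to at least two dogs: 5 mg/kg repeated every 15 min to 20 mg/kg max; if active, 1 mg/kg every 5 min to 6 mg/kg. Active means ectopic rate reduced ≥25% for ≥10 min.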

Assay [2] has as its target Muscarinic acetylcholine receptor (Rattus norvegicus) (UniProt P08482+P08483+P08485+P08911+P10980). Briefly: Muscarinic acetylcholine receptor binding affinity in rat brain homogenate by [3H]quinuclidinylbenzilate displacement compared to disopyramide. The format is tissue-based. Summed up: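 Whole male CD rat brain without cerebellum was homogenized and spun at 1000g. The supernatant was incubated with 0.15 nM [3H]QNB, with or without compound, 25 °C, 1 h. Three to six concentrations were run in triplicate, and IC50 came from log-probit analysis. Values are expressed as the ratio IC50(test)/IC50(disopyramide).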

Assay [3] relates to Canis familiaris. The assay is described as follows: Hemodynamic effect of 1 mg/kg of compound was assessed in Beagle dogs by decrease in mean arterial pressure; max dose administered was 10 mg/kg. The format is functional, Canis lupus familiaris, Artery. Summed up: (§2)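 Dogs of either sex were anesthetized with pentobarbital 30 mg/kg i.v. plus 5 mg/kg, then stabilized 30 min. Compound was given via right femoral vein. Where mean antiarrhythmic dose exceeded 5 mg/kg: 5 mg/kg over 5 min every 15 min until MAP fell 50% or 50 mg/kg cumulative. Otherwise: 1 mg/kg/min every 5 min up to 10 mg/kg. MAP was electronically averaged, with baseline the mean of four 5-min readings.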

The species named for assay [4] is Canis familiaris. Briefly: The mean effective dose to suppress ventricular ectopic rate >=25% for a minimum duration of 10 minutes was reported. Format: functional. To be noted: Canis lupus familiaris, Cardiac ventricle, read-out: MED. Summed up: as §1
Assay [5] concerns Canis familiaris. Briefly: Hemodynamic effect of 5 mg/kg of compound was assessed in Beagle dogs by decrease in mean arterial pressure; max dose administered was 35 mg/kg. The format is functional, Canis lupus familiaris, Artery. Summed up: as §2
Assay [6] concerns Canis familiaris. The assay is described as follows: Decrease in myocardial contractility was determined by monitoring the maximum rate of rise of ventricular pressure in 10 Beagle dogs at a dose of 10 mg/kg. Format: functional, Canis lupus familiaris, Cardiac ventricle.
Assay [7] concerns Canis familiaris. The assay is described as follows: Hemodynamic effect of 5 mg/kg of compound was assessed in Beagle dogs by decrease in mean arterial pressure; max dose administered was 50 mg/kg. Format: functional, Canis lupus familiaris, Artery. Summed up:
as §2

Assay [8] is filed under the species Cavia porcellus. Briefly: Antimuscarinic activity in guinea pig ileum. The format is functional. The following applies: read-out: pA2 (converted). Summed up:
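Guinea pig ileum was held in modified Tyrode's gassed with 95% O2/5% CO2, pH 7.4, under 0.5 g tension and equilibrated 30 min. A cumulative acetylcholine curve was run, the tissue rinsed 10 min, and the curve repeated with antagonist at four concentrations at quarter-log steps. pA2 by Van Rossum; if noncompetitive, −log of the concentration cutting maximal response 50%. At least four experiments were run.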

The test system of assay [9] is Canis familiaris. The assay is described as follows: Hemodynamic effect of 5 mg/kg of compound was assessed in Beagle dogs by decrease in mean arterial pressure; max dose administered was 29 mg/kg. Format: functional, Canis lupus familiaris, Artery. An outline of the steps:
as §2

Take `CC(C)N(CCC1(c2ccccc2)C(=O)N=C(c2ccccc2)N2CCCCC21)C(C)C` (centres undefined): the minimal effective dose in assay [1] worked out at 1 mg/kg. In addition, the Muscarinic receptor affinity in assay [2] was 0.25.
Consider `CC(C)N(CCC1(c2ccc(-c3ccccc3)cc2)C(=O)N=CN2CCCCC21)C(C)C` (centres undefined), for which the “Decrease in MAP” value in [3] is listed as 27%. Further, the minimal effective dose in assay [1] and in assay [4] was 2.5 mg/kg throughout. The molecule further came in with a Muscarinic receptor affinity in [2] of 0.02.
`CC(C)N(CC[C@]1(c2ccccc2)C(=O)N(C)CN2CCCC[C@@H]21)C(C)C`: the minimal effective dose in assay [1] was 7.5 mg/kg.
Take `CC(C)N(CC[C@]1(c2ccccc2)C(=O)N[C@@H](C)N2CCCC[C@@H]21)C(C)C`: the minimal effective dose in [1] was found to be 10 mg/kg. For the same molecule, the Muscarinic receptor affinity in [2] was determined as 0.0434.
For the molecule `CC(C)N(CCC1(c2ccccc2)C(=O)NCN2CCCCC21)C(C)C` (centres undefined), the “Decrease in MAP” value in assay [5] came to 54%. Besides, in assay [4], the minimal effective dose amounted to 6 mg/kg. Besides, in [2], the Muscarinic receptor affinity was 0.0769.
Consider `CC(C)N(CCC1(c2ccccc2)C(=O)N=CN2CCCCC21)C(C)C` (centres undefined), for which, in [1], the MED is 10 mg/kg and the minimal effective dose was 20 mg/kg.
Turning to `CCC1NC(=O)C(CCN(C(C)C)C(C)C)(c2ccccc2)C2CCCCN12` (centres undefined), the minimal effective dose in assay [1] is 6 mg/kg. The same molecule had a Muscarinic receptor affinity in [2] of 0.0909.
The molecule `CC1=NC(=O)C(CCN(C(C)C)C(C)C)(c2ccccc2)C2CCCCN12` (centres undefined) [ACTISOMIDE] displayed a Decrease in [6] of 14%. Further, the “Decrease in MAP” value in assay [7] is 3%. Further, the MED in assay [1] was 10 mg/kg. Besides, the results for the minimal effective dose in assay [1] and in assay [4] were 9 mg/kg and 9.1 mg/kg, respectively. Moreover, the Kb in [8] was 13.2 µM.
As for `CC(C)N(CCC1(c2ccccc2Cl)C(=O)NCN2CCCCC21)C(C)C` (centres undefined), in assay [1], the minimal effective dose turned out to be 7.5 mg/kg. Besides, the Muscarinic receptor affinity in assay [2] is under 0.01.
For `CC(C)N(CCC1(c2ccccc2Cl)C(=O)N=CN2CCCCC21)C(C)C` (centres undefined), the minimal effective dose in assay [1] stood at 15 mg/kg. The same molecule displayed a Muscarinic receptor affinity in assay [2] of 0.0125.
`CCC1=NC(=O)C(CCN(C(C)C)C(C)C)(c2ccccc2)C2CCCCN12` (centres undefined): the minimal effective dose in [1] is 12.5 mg/kg. The same molecule came in with a Muscarinic receptor affinity in [2] of 0.0625.
As for `CC(C)N(CCC1(c2ccc(-c3ccccc3)cc2)C(=O)NCN2CCCCC21)C(C)C` (centres undefined), in assay [1], the minimal effective dose was determined as 5 mg/kg. In addition, the Muscarinic receptor affinity in assay [2] turned out to be 0.0625.
On to `CC(C)N(CCC(C(N)=O)(c1ccccc1)c1ccccn1)C(C)C` (centres undefined) [DISOPYRAMIDE], for which the Decrease in [6] turned out to be 56%. Also, the “Decrease in MAP” value in assay [9] came to 57%. Further, the minimal effective dose in assay [1] and in [4] was 10 mg/kg in each case. In assay [8], the Kb is 0.891 µM. In [2], this molecule registered a Muscarinic receptor affinity of 1.
Regarding `CC(C)N(CCC1(c2ccccc2)C(=O)NC(c2ccccc2)N2CCCCC21)C(C)C` (centres undefined), in [1], the minimal effective dose was determined as 4 mg/kg. In addition, the Muscarinic receptor affinity in assay [2] is 0.0434.
In the case of `CC(C)N(CCC1(c2ccccc2)C(=O)NC(C)N2CCCCC21)C(C)C` (centres undefined), in [6], the Decrease was 21%. Also, in assay [3], the “Decrease in MAP” value was found to be 4%. For the same molecule, the minimal effective dose in assay [1] and in [4] was 2.5 mg/kg each time. In addition, the Kb in [8] was 60.3 µM. Besides, the Muscarinic receptor affinity in assay [2] was under 0.05.
